High-throughput results (PubChem)
ERAP1 HTS inh – inhibitors of human ERAP1 aminopeptidase. Q9NZ08. recombinant ERAP1, Leu-AMC fluorescence, 60 min. inhibition, % at 10.7 µM. 0.15% of 340,000 active. AID 652197;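 active means mean replicate inhibition of at least 30%, or all replicates individually reaching that 30% level; inactive means mean below 30% and not every replicate reaching it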;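 further: 0% = neutral control wells and 100% = L-leucinethiol positive control wells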
E-sel inducer – E-selectin induction on HUVECs; AID 686992; P16581; 0.37% of 260,000 active; activation, % at 7.58 µM; HUVEC E-selectin immunofluorescence imaging; normalized: neutral wells 0, TNF-alpha wells 100;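 active means mean E-selectin-positive cell signal at least 10% of the positive control, reached in at least 60% of replicates, without over 20% cell loss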
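System: HUVEC, human umbilical vein endothelial cells; quantity: 3,000 cells/well; buffer or medium: EGM-2 medium, gelatin-coated wells; dosing: single-point compound dose; detection: immunofluorescence imaging; evaluation: % PE-positive cells; benchmarks: TNF-alpha, DMSO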
rRNA inh HTS – selective bacterial rRNA inhibition in E. coli. E. coli WT GFP vs humanized-ribosome RFP mutants, fluorescence, 24 h; active compounds read low; DMSO median 0, no signal -100. GFP signal change (wild-type ribosome), % (no concentration beside the values). 1.6% of 350,000 active;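 active means significant combined selectivity score with lowered wild-type GFP, culture density cut under 30%, mutant RFP and density less affected; inactive means any of these conditions unmet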
MLL AF4-AF9 inh – MLL-AF4/AF9 protein interaction inhibition | P42568 | AlphaScreen, biotin-AF4 peptide binding to FLAG-AF9 | inhibition, % at 10 µM | 0.47% of 350,000 active;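 active means every replicate reaching a set inhibition limit, whatever the replicate mean, cut at about 25% in these data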;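 further: 0% = plate neutral control median and 100% = total signal loss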
S100A4 MyoIIA – blocks human S100A4 binding to myosin IIA peptide; 0.14% of 360,000 active; P26447; inhibition, % at 10.7 µM; S100A4/TAMRA-MyoIIA peptide fluorescence polarization;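 active means mean inhibition of at least 70% across replicates, with every replicate also reaching that level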
Target sequence (P26447 whole entry, looked up): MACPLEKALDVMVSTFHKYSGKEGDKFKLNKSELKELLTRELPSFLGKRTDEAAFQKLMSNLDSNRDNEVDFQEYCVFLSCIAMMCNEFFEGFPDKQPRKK
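assay system = human S100A4 monomer with TAMRA-labelled myosin IIA peptide | also added = labelled myosin peptide probe, 5 nM | incubation = 5 min between mix addition and reading | control set = DMSO and TFP controls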
SIRT5 inh – sirtuin-5 (human) deacylase inhibition; Q9NXA8; Purified SirT5, succinyl-peptide AMC, trypsin-coupled fluorescence; inhibition, % at 15 µM; 1.1% of 330,000 active; in the data active means inhibition above about 15%
Target sequence (Q9NXA8 whole entry, looked up): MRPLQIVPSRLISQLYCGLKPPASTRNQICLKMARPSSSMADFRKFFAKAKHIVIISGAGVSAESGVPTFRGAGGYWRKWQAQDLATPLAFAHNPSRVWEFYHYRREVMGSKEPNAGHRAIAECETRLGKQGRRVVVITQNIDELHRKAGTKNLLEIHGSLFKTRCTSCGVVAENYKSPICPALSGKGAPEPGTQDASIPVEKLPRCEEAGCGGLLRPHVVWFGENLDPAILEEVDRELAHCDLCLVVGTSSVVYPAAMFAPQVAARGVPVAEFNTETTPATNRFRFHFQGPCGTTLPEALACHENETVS
* hit, by the source's call. Compounds with a hit are over-represented: about 3.4% of the library has one in this group of screens.

What do the screens show for `CNC[C@@H]1OCCCC[C@H](C)Oc2ccc(NS(=O)(=O)c3cccs3)cc2C(=O)N([C@@H](C)CO)C[C@@H]1C`?
ERAP1 HTS inh: 1; E-sel inducer: 0; rRNA inh HTS: 2; MLL AF4-AF9 inh: -6; S100A4 MyoIIA: -2; SIRT5 inh: 3

How did Cc1ccc(S(=O)(=O)NC(Cc2ccccc2)C(=O)O)cc1C (centres undefined) do in these assays?
ERAP1 HTS inh: -1; E-sel inducer: 59*; rRNA inh HTS: -12; MLL AF4-AF9 inh: -3; S100A4 MyoIIA: -2; SIRT5 inh: 7

What do the screens show for `COc1cc(/C=C/C(=O)OCC(=O)NCCc2ccccc2)cc(OC)c1OC`?
ERAP1 HTS inh: -2; rRNA inh HTS: -22; MLL AF4-AF9 inh: 1; S100A4 MyoIIA: 2; SIRT5 inh: -2

Results for N#CCCN(C(=O)COC(=O)c1ccc2c(c1)NC(=O)CS2)c1ccc2c(c1)OCCO2 ?
ERAP1 HTS inh: 1; rRNA inh HTS: -4; S100A4 MyoIIA: 1; SIRT5 inh: 37*

How did C[C@@H]1CN([C@@H](C)CO)C(=O)c2cc(/C=C/c3ccccc3)cnc2O[C@@H]1CN(C)Cc1ccccc1F do in these assays?
ERAP1 HTS inh: 3; E-sel inducer: 0; rRNA inh HTS: -18; MLL AF4-AF9 inh: 14; S100A4 MyoIIA: 0; SIRT5 inh: -1

Results for COc1cc(/C=C(\C#N)C(N)=O)ccc1OS(=O)(=O)c1ccc(C)cc1 ?
ERAP1 HTS inh: -1; rRNA inh HTS: -24*; MLL AF4-AF9 inh: 9; S100A4 MyoIIA: -1; SIRT5 inh: -8

Results for COC(=O)[C@]12CCCCC=C1N(Cc1ccccc1)C(=O)[C@H](CC(=O)NCCCCc1ccccc1)C2 ?
E-sel inducer: 0; rRNA inh HTS: -1; MLL AF4-AF9 inh: inconclusive; S100A4 MyoIIA: 4; SIRT5 inh: 17*

What do the screens show for `Cc1ccc(C(=O)N(Cc2nc(-c3ccc(C)cc3)no2)C(C)C)cc1`?
ERAP1 HTS inh: 0; E-sel inducer: 1; rRNA inh HTS: 11; MLL AF4-AF9 inh: -2; S100A4 MyoIIA: -2; SIRT5 inh: 17*

What do the screens show for `COc1ccc(OC)c(NC(=O)CSc2nnc(CNC(=O)c3cccs3)o2)c1`?
ERAP1 HTS inh: -4; rRNA inh HTS: 5; MLL AF4-AF9 inh: -5; S100A4 MyoIIA: 0; SIRT5 inh: 21*

What do the screens show for `Cn1cnc(C(=O)N2CCN(C(=O)OC(C)(C)C)CC2)c1C(=O)N1CCN(C(=O)OC(C)(C)C)CC1`?
ERAP1 HTS inh: 106*; rRNA inh HTS: -1; MLL AF4-AF9 inh: -6; S100A4 MyoIIA: -5

What do the screens show for `C/C=C/c1cnc2c(c1)C(=O)N([C@H](C)CO)C[C@H](C)[C@H](CN(C)C(=O)c1ccc3c(c1)OCO3)O2`?
ERAP1 HTS inh: 12; E-sel inducer: 0; rRNA inh HTS: -1; MLL AF4-AF9 inh: -7; S100A4 MyoIIA: -10; SIRT5 inh: -6

How did CCOC(=O)N(C)C[C@@H]1OCc2ccccc2-c2ccccc2C(=O)N([C@@H](C)CO)C[C@H]1C do in these assays?
ERAP1 HTS inh: 1; E-sel inducer: 0; rRNA inh HTS: -2; MLL AF4-AF9 inh: -2; S100A4 MyoIIA: 34; SIRT5 inh: 25*

What do the screens show for `CC(=O)c1ccc(NC(=S)Nc2ccc(Br)c(Cl)c2)cc1`?
ERAP1 HTS inh: -4; rRNA inh HTS: -53; MLL AF4-AF9 inh: 1; S100A4 MyoIIA: -1

What do the screens show for `Cc1noc(C)c1S(=O)(=O)Nc1ccc2c(c1)C(=O)N([C@H](C)CO)C[C@@H](C)[C@H](CN(C)S(=O)(=O)c1ccccc1)OCCCC[C@@H](C)O2`?
ERAP1 HTS inh: 1; E-sel inducer: 0; rRNA inh HTS: -4; MLL AF4-AF9 inh: 2; S100A4 MyoIIA: -15; SIRT5 inh: 2

What do the screens show for `CCCNC(=O)[C@H]1[C@H](CO)[C@H]2Cn3c(ccc(C4=CCCC4)c3=O)[C@@H]1N2C(=O)CC`?
ERAP1 HTS inh: 0; E-sel inducer: 0; rRNA inh HTS: 3; MLL AF4-AF9 inh: -5; S100A4 MyoIIA: 0; SIRT5 inh: -14

How did C[C@H](O)C#Cc1ccc2c(c1)O[C@@H](CN(C)C(=O)CN(C)C)[C@H](C)CN([C@@H](C)CO)S2(=O)=O do in these assays?
ERAP1 HTS inh: 0; E-sel inducer: 0; rRNA inh HTS: 3; MLL AF4-AF9 inh: -2; S100A4 MyoIIA: -7; SIRT5 inh: 0
